Experimental data reported in BindingDB's records for doi:10.1016/j.bmc.2012.05.040 (Imperial College, 2012).

Key:
[1] = molecular target: T1, Tyrosine-protein phosphatase non-receptor type 1 (Homo sapiens, UniProt P18031); assay: Inhibition of PTP1B using 3-O-Methylfluorescein phosphate as substrate incubated for 10 mins prior to substrate addition by fluorometry
T1 sequence (P18031 whole entry): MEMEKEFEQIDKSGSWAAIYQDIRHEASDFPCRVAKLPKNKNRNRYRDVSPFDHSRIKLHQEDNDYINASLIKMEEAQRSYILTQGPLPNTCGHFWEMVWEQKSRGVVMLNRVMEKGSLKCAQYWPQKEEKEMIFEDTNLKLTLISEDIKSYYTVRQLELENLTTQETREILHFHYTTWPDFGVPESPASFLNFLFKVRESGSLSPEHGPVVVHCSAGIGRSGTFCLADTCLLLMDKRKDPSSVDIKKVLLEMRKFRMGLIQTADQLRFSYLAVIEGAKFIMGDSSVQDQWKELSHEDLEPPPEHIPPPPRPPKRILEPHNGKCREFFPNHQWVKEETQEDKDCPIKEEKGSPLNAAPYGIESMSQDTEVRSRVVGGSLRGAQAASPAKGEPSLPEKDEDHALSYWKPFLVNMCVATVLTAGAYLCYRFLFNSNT
Outline: (§1)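 OMFP phosphatase assay, 20 °C, in 100 mM Tris pH 7.4 with 2 mM DTT. OMFP is taken from a 20 mM DMSO stock and diluted in 1% DMSO. It is used near each enzyme's KM, which is determined beforehand. Enzyme and arylstibonate are preincubated 10 min at RT, then OMFP is added. OMF release is read by fluorescence (ex 485, em 525 nm). Dose-response curves give IC50.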

[2] = molecular target: T2, M-phase inducer phosphatase 3 (Homo sapiens, UniProt P30307); assay: Inhibition of N-terminal His-tagged Cdc25c catalytic domain expressed in Escherichia coli BL21(DE3) using 3-O-Methylfluorescein phosphate as substrate incubated for 10 mins prior to substrate addition by fluorometry; outline: as §1
T2 sequence (P30307 whole entry): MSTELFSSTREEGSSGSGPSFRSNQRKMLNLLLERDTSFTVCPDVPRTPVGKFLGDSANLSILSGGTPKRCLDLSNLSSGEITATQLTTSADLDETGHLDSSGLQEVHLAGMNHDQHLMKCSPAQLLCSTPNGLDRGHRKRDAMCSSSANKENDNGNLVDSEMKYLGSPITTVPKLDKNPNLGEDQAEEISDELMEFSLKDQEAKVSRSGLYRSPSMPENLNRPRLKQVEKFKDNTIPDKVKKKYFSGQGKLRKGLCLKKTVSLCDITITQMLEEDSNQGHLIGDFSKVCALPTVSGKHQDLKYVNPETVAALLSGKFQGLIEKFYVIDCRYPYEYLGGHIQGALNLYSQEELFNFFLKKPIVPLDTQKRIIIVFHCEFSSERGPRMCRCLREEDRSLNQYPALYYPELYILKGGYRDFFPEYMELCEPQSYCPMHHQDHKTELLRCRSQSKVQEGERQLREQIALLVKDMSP

[3] = molecular target: Dual specificity protein phosphatase 3 (Homo sapiens, UniProt P51452); assay: Inhibition of human recombinant His-tagged VHR using 3-O-Methylfluorescein phosphate as substrate incubated for 10 mins prior to substrate addition by fluorometry; outline: as §1
Dual specificity protein phosphatase 3, sequence (P51452 whole entry): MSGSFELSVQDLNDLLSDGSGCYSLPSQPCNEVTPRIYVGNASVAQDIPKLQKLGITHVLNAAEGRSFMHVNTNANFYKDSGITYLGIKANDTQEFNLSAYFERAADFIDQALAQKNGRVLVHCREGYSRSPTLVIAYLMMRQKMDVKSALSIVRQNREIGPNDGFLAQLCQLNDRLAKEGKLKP

[4] = molecular target: T3, Receptor-type tyrosine-protein phosphatase beta (Homo sapiens, UniProt P23467); assay: Inhibition of PTP-beta receptor using 3-O-Methylfluorescein phosphate as substrate incubated for 10 mins prior to substrate addition by fluorometry; outline: as §1
T3 sequence (P23467 whole entry): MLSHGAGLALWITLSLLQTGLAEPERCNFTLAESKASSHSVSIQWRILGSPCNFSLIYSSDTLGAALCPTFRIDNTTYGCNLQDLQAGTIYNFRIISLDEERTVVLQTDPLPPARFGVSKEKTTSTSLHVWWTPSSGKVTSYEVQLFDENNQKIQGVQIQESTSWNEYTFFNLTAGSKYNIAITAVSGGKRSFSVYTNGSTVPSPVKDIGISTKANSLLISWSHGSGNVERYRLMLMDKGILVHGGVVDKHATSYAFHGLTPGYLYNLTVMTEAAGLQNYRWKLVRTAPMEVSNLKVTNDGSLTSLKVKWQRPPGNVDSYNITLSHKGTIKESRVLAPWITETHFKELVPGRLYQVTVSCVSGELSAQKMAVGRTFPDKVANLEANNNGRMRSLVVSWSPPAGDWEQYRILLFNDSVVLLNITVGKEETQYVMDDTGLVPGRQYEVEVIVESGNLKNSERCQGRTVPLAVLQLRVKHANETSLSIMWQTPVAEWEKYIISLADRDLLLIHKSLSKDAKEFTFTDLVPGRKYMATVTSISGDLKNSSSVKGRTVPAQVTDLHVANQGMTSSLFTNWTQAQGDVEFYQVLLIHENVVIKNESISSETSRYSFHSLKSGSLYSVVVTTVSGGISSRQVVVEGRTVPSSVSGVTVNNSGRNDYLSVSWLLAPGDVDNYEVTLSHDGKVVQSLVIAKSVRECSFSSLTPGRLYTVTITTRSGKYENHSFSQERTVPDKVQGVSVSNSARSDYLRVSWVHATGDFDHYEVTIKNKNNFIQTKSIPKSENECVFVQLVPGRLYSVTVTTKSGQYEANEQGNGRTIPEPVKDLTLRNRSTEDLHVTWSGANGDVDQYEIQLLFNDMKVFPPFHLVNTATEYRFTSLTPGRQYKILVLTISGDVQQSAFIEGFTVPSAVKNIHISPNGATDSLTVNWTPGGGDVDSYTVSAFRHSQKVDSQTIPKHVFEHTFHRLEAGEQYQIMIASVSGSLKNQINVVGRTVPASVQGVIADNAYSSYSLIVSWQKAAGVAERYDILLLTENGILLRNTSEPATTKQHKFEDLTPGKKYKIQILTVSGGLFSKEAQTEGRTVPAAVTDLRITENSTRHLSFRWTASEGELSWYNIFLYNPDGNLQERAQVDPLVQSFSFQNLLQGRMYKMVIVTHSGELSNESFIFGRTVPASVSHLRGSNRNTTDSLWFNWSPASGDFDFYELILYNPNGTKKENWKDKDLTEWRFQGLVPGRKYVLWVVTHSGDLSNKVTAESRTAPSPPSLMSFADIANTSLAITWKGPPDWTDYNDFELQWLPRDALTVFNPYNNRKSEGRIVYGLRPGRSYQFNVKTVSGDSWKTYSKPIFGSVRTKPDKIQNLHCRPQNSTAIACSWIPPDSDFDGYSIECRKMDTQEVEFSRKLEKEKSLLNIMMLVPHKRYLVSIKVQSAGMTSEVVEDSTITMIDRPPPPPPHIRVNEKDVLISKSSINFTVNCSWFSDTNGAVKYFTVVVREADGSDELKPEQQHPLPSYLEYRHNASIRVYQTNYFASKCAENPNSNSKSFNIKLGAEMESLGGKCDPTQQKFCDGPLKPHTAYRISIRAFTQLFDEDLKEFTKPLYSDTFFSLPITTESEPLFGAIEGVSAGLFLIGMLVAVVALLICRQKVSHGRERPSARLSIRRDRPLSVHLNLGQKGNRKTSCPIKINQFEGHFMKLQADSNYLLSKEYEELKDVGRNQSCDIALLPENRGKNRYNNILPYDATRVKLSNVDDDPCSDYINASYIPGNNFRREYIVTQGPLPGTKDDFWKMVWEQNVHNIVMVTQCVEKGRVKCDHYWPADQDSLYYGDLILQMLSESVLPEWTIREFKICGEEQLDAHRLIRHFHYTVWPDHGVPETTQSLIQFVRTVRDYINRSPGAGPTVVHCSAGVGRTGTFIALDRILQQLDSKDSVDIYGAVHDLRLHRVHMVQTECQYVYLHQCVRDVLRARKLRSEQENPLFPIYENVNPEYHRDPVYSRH

[5] = molecular target: T4, Dual specificity protein phosphatase 6 (Homo sapiens, UniProt Q16828); assay: Inhibition of MKP3 using 3-O-Methylfluorescein phosphate as substrate incubated for 10 mins prior to substrate addition by fluorometry; outline: as §1
T4 sequence (Q16828 whole entry): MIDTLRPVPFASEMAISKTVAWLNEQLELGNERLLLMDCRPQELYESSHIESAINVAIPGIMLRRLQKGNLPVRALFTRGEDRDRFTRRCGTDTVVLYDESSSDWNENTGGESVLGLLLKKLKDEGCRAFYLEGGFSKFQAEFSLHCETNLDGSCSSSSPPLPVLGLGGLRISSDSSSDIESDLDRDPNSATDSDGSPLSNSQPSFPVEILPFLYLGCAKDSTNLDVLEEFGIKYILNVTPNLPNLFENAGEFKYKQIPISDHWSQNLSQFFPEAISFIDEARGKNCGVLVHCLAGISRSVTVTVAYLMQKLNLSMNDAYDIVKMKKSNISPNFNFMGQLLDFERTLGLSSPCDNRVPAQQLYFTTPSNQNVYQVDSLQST

[6] = molecular target: Phosphatidylinositol 3,4,5-trisphosphate 3-phosphatase and dual-specificity protein phosphatase PTEN (Homo sapiens, UniProt P60484); assay: Inhibition of human PTEN using 3-O-Methylfluorescein phosphate as substrate incubated for 10 mins prior to substrate addition by fluorometry; outline: as §1
Phosphatidylinositol 3,4,5-trisphosphate 3-phosphatase and dual-specificity protein phosphatase PTEN, sequence (P60484 whole entry): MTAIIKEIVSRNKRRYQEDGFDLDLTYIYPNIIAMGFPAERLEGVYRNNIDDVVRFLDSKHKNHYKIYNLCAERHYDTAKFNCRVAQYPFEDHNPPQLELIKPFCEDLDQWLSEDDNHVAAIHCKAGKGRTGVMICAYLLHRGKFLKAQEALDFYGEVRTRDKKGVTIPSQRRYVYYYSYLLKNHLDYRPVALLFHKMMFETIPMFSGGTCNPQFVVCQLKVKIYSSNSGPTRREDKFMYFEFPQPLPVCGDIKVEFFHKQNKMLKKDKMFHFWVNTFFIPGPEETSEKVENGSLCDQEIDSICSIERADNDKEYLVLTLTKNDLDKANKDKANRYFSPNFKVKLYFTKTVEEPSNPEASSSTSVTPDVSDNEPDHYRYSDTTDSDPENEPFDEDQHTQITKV

[7] = molecular target: T3, Receptor-type tyrosine-protein phosphatase beta; assay: Inhibition of PTP-beta receptor using […] as substrate by colorimetric analysis
[8] = molecular target: T5, M-phase inducer phosphatase 1 (Homo sapiens, UniProt P30304); assay: Inhibition of N-terminal His-tagged Cdc25a catalytic domain expressed in Escherichia coli BL21(DE3) using 3-O-Methylfluorescein phosphate as substrate incubated for 10 mins prior to substrate addition by fluorometry; outline: as §1
T5 sequence (P30304 whole entry): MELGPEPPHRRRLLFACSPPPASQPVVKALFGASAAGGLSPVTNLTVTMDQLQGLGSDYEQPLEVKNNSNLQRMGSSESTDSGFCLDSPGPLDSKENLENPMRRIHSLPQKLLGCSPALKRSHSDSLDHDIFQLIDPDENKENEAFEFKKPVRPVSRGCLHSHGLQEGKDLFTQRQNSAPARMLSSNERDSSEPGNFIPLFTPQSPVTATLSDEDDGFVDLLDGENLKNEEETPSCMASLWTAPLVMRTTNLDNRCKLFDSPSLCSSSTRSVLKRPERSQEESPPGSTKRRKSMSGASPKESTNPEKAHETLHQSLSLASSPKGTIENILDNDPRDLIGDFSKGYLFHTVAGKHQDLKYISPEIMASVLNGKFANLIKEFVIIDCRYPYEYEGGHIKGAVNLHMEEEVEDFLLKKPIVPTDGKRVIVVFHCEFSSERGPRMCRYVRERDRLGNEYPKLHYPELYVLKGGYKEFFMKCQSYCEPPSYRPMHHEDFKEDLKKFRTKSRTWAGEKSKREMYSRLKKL

[9] = molecular target: T6, M-phase inducer phosphatase 2 (Homo sapiens, UniProt P30305); assay: Inhibition of N-terminal His-tagged Cdc25b catalytic domain expressed in Escherichia coli BL21(DE3) using 3-O-Methylfluorescein phosphate as substrate incubated for 10 mins prior to substrate addition by fluorometry; outline: as §1
T6 sequence (P30305 whole entry): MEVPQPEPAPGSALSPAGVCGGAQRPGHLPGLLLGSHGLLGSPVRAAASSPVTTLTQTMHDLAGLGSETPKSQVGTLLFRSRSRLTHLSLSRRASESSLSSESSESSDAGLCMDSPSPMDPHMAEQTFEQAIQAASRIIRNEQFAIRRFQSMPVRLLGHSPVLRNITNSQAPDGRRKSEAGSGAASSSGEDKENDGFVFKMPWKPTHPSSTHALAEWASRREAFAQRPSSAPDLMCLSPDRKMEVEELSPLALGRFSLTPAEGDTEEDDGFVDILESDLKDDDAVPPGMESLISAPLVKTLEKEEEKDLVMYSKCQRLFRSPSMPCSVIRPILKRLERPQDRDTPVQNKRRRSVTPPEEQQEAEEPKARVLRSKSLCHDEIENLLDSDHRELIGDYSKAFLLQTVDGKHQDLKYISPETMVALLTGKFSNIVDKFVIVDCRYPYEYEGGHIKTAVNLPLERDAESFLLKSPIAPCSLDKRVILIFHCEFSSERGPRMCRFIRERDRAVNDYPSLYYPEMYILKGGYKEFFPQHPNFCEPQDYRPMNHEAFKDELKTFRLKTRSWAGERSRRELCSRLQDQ

[10] = molecular target: T6, M-phase inducer phosphatase 2; assay: Inhibition of N-terminal His-tagged Cdc25b catalytic domain expressed in Escherichia coli BL21(DE3) using 3-O-Methylfluorescein phosphate as substrate by secondary plot analysis
Outline: (§2)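 Steady-state kinetics of the Cdc25a and Cdc25b catalytic domains with varying OMFP and several arylstibonate concentrations. Run at 20 °C in 100 mM Tris pH 7.4 with 2 mM DTT, after a 10 min RT enzyme–inhibitor preincubation. Fluorescence read at ex 485/em 525 nm. Michaelis–Menten plots give apparent Km and Vmax; secondary plots give Ki.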

[11] = molecular target: T5, M-phase inducer phosphatase 1; assay: Inhibition of N-terminal His-tagged Cdc25a catalytic domain expressed in Escherichia coli BL21(DE3) using 3-O-Methylfluorescein phosphate as substrate by secondary plot analysis; outline: as §2
[12] = molecular target: T7, Phosphatidylglycerophosphatase and protein-tyrosine phosphatase 1 (Homo sapiens, UniProt Q8WUK0); assay: Inhibition of PTPMT1 using 3-O-Methylfluorescein phosphate as substrate incubated for 10 mins prior to substrate addition by fluorometry; outline: as §1
T7 sequence (Q8WUK0 whole entry): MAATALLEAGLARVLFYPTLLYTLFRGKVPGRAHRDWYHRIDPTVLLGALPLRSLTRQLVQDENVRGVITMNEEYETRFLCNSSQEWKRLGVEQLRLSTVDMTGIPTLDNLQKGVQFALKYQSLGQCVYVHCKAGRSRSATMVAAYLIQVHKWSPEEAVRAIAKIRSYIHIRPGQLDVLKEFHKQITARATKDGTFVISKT

Compound	IC50 [1] [µM]	IC50 [2] [µM]	IC50 [3] [µM]	IC50 [4] [µM]	IC50 [5] [µM]	IC50 [6] [µM]	IC50 [7] [µM]	IC50 [8] [µM]	IC50 [9] [µM]	Ki [10] [µM]	Ki [11] [µM]	IC50 [12] [µM]
O=C(O)/C=C/c1ccc[c]([Sb](=[O])([OH])[OH])c1 [(2E)-3-{3-[dihydroxy(oxo)--stibanyl]phenyl}prop-2-enoic acid]	7.93	> 10	> 10	0.77	> 10	10	0.1	0.11	0.6	0.369	0.072	1.62
O=C(O)CCc1ccc[c]([Sb](=[O])([OH])[OH])c1	> 100	> 100	> 100	1.62	> 100	8.87	0.1	3.15	5.67	4.7	1.7	13.4
